Calls of active or inactive are those of the source. The calls are words filed in the database; no cut-off is given here.
What was measured:
Rattus norvegicus [1] = experiment: Anxiolytic-like activity in Sprague-Dawley rat vogel conflict model assessed as increase in number of shocks at 1 mg/kg, po after 1 hr; type: functional, organism-based; set-up: dose 1 mg/kg
Rattus norvegicus [2] = species: Rattus norvegicus; experiment: Displacement of [3H]flumazenil from Sprague-Dawley rat cerebral cortex CBR at 10 uM after 1 hr by liquid scintillation counting analysis; type: tissue-based
[3] = molecular target: Vasopressin V1b receptor (Homo sapiens) (UniProt P47901); experiment: Binding affinity to human vasopressin V1B receptor at 10 uM by radioligand binding assay
Outline: (§1)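 Radioligand binding profiling panel across receptors and transporters linked to CNS, cardiovascular and pulmonary adverse events. Each target was tested once at 10 μM, run in duplicate.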

[4] = molecular target: Vasopressin V1a receptor (Homo sapiens) (UniProt P37288); experiment: Binding affinity to human vasopressin V1A receptor at 10 uM by radioligand binding assay; outline: as §1
Vasopressin V1a receptor (Homo sapiens), sequence (P37288 whole entry, looked up): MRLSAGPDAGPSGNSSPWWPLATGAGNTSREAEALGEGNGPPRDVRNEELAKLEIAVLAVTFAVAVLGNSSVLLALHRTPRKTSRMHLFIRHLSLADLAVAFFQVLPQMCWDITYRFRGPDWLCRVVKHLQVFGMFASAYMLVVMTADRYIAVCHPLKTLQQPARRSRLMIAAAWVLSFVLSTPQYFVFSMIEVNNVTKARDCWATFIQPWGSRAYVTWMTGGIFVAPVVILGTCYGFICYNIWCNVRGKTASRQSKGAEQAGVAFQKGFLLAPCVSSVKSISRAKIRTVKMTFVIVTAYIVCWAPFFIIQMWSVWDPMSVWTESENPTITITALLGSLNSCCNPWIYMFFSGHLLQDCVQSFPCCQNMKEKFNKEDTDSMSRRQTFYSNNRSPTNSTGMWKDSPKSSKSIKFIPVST

[5] = molecular target: Sodium-dependent noradrenaline transporter (Homo sapiens) (UniProt P23975); experiment: Binding affinity to human norepinephrine transporter at 10 uM by radioligand binding assay; outline: as §1
[6] = molecular target: Sodium-dependent dopamine transporter (Homo sapiens) (UniProt Q01959); experiment: Binding affinity to human dopamine transporter at 10 uM by radioligand binding assay; outline: as §1
Sodium-dependent dopamine transporter (Homo sapiens), sequence (Q01959 whole entry): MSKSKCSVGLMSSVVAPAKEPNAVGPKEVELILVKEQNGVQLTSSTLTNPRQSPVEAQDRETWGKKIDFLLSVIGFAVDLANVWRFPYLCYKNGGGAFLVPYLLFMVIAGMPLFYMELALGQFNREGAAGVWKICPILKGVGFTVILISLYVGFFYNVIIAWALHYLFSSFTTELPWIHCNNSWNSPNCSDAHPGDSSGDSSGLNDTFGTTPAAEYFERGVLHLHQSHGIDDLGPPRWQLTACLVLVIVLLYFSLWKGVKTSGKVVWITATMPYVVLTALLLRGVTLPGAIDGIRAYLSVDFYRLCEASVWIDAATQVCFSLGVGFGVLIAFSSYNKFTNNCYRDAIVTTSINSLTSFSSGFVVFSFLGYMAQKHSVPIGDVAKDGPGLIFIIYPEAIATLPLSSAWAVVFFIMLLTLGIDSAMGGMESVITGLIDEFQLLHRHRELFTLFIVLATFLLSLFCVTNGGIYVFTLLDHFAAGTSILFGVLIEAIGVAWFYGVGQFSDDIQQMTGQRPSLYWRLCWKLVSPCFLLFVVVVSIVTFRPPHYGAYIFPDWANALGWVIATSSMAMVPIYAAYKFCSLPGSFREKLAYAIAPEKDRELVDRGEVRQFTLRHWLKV

[7] = molecular target: Somatostatin receptor type 2 (Homo sapiens) (UniProt P30874); experiment: Binding affinity to human somatostatin sst2 receptor at 10 uM by radioligand binding assay; outline: as §1
[8] = molecular target: Substance-P receptor (Homo sapiens) (UniProt P25103); experiment: Binding affinity to human tachykinin NK1 receptor at 10 uM by radioligand binding assay; outline: as §1
[9] = molecular target: Sigma non-opioid intracellular receptor 1 (Homo sapiens) (UniProt Q99720); experiment: Binding affinity to human sigma1 receptor at 10 uM by radioligand binding assay; outline: as §1
[10] = molecular target: 5-hydroxytryptamine receptor 6 (Homo sapiens) (UniProt P50406); experiment: Binding affinity to human serotonin 5HT6 receptor at 10 uM by radioligand binding assay; outline: as §1
[11] = molecular target: 5-hydroxytryptamine receptor 4 (Cavia porcellus) (UniProt O70528); experiment: Binding affinity to guinea pig serotonin 5HT4 receptor at 10 uM by radioligand binding assay; outline: as §1
5-hydroxytryptamine receptor 4 (Cavia porcellus), sequence (O70528 whole entry): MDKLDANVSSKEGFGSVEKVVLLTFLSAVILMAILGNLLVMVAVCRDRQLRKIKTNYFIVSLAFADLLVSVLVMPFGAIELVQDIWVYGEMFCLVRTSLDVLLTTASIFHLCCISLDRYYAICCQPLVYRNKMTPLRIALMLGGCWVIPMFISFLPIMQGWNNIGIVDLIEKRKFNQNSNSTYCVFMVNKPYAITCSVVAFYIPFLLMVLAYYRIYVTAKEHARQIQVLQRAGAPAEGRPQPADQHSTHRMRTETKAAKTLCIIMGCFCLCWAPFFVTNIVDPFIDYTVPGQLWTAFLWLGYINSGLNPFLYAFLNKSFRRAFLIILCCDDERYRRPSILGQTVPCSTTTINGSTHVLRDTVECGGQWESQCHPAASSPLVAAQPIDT

[12] = molecular target: 5-hydroxytryptamine receptor 2A (Rattus norvegicus) (UniProt P14842); experiment: Binding affinity to rat non-selective serotonin 5HT2 receptor at 10 uM by radioligand binding assay; outline: as §1
[13] = molecular target: 5-hydroxytryptamine receptor 3A (Homo sapiens) (UniProt P46098); experiment: Binding affinity to human serotonin 5HT3 receptor at 10 uM by radioligand binding assay; outline: as §1
Mesocricetus auratus = species: Mesocricetus auratus; experiment: Binding affinity to syrian hamster ATP-sensitive potassium channel at 10 uM by radioligand binding assay
Outline: (§2)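 Off-target radioligand binding panel: compound tested in duplicate at a single concentration of 10 μM in each assay. Activity is reported as percent inhibition of radioligand binding.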

[14] = molecular target: Mu-type opioid receptor (Homo sapiens) (UniProt P35372); experiment: Binding affinity to human mu opiate receptor at 10 uM by radioligand binding assay; outline: as §1
Mu-type opioid receptor (Homo sapiens), sequence (P35372 whole entry): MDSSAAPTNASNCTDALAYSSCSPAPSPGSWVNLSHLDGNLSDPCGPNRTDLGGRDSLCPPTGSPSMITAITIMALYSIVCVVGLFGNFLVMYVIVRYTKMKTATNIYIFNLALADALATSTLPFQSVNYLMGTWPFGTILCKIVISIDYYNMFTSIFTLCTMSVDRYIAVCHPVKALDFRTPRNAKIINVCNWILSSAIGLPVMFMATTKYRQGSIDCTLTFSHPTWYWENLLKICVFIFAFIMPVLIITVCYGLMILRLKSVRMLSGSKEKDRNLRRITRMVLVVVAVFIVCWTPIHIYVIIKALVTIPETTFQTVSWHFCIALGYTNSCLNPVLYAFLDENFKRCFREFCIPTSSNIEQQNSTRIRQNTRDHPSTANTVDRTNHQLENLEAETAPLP

[15] = molecular target: Nociceptin receptor (Homo sapiens) (UniProt P41146); experiment: Binding affinity to human ORL1 receptor at 10 uM by radioligand binding assay; outline: as §1
Homo sapiens = species: Homo sapiens; experiment: Binding affinity to human nicotinic acetylcholine receptor at 10 uM by radioligand binding assay; outline: as §2
[16] = molecular target: Neuropeptide Y receptor type 2 (Homo sapiens) (UniProt P49146); experiment: Binding affinity to human Neuropeptide Y receptor Y2 at 10 uM by radioligand binding assay; outline: as §1
[17] = molecular target: Neuropeptide Y receptor type 1 (Homo sapiens) (UniProt P25929); experiment: Binding affinity to human Neuropeptide Y receptor Y1 at 10 uM by radioligand binding assay; outline: as §1
Neuropeptide Y receptor type 1 (Homo sapiens), sequence (P25929 whole entry): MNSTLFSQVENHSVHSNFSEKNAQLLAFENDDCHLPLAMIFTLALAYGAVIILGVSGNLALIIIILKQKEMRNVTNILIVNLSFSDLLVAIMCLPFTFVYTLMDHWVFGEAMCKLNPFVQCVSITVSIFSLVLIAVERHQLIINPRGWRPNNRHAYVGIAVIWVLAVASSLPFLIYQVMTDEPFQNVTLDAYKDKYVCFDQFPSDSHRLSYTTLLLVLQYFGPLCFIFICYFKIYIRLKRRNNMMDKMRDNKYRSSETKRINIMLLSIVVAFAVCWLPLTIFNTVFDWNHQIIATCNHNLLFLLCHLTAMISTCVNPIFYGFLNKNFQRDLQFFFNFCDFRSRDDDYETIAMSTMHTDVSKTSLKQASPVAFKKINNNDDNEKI

[18] = molecular target: Muscarinic acetylcholine receptor M3 (Homo sapiens) (UniProt P20309); experiment: Binding affinity to human muscarinic M3 receptor at 10 uM by radioligand binding assay; outline: as §1
[19] = molecular target: Muscarinic acetylcholine receptor M2 (Homo sapiens) (UniProt P08172); experiment: Binding affinity to human muscarinic M2 receptor at 10 uM by radioligand binding assay; outline: as §1
[20] = molecular target: Histamine H3 receptor (Homo sapiens) (UniProt Q9Y5N1); experiment: Binding affinity to human histamine H3 receptor at 10 uM by radioligand binding assay; outline: as §1
[21] = molecular target: Melanocortin receptor 4 (Homo sapiens) (UniProt P32245); experiment: Binding affinity to human melanocortin MC4 receptor at 10 uM by radioligand binding assay; outline: as §1
Melanocortin receptor 4 (Homo sapiens), sequence (P32245 whole entry): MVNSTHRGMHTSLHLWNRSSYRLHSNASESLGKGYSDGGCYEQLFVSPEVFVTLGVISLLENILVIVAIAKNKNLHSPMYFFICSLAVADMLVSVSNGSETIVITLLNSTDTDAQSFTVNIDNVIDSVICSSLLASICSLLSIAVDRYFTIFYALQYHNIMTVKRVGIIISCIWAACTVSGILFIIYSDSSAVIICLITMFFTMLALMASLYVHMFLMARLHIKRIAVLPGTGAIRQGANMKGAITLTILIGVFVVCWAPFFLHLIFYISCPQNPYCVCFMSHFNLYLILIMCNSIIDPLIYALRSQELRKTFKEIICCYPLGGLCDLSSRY

Rattus norvegicus [22] = species: Rattus norvegicus; experiment: Binding affinity to rat strychnine-sensitive glycine receptor at 10 uM by radioligand binding assay; outline: as §2
Rattus norvegicus [23] = species: Rattus norvegicus; experiment: Binding affinity to rat kainate receptor at 10 uM by radioligand binding assay; outline: as §2
Rattus norvegicus [24] = species: Rattus norvegicus; experiment: Binding affinity to rat N-methyl D-aspartate receptor phencyclidine binding site at 10 uM by radioligand binding assay; outline: as §2
[25] = molecular target: Glucocorticoid receptor (Homo sapiens) (UniProt P04150); experiment: Binding affinity to human glucocorticoid receptor at 10 uM by radioligand binding assay; outline: as §1
[26] = molecular target: Galanin receptor type 1 (Homo sapiens) (UniProt P47211); experiment: Binding affinity to human GAL1 receptor at 10 uM by radioligand binding assay; outline: as §1
Rattus norvegicus [27] = species: Rattus norvegicus; experiment: Binding affinity to rat non-selective GABAB receptor at 10 uM by radioligand binding assay; outline: as §2
Rattus norvegicus [28] = species: Rattus norvegicus; experiment: Binding affinity to rat GABAA receptor agonist binding site at 10 uM by radioligand binding assay; outline: as §2
Rattus norvegicus [29] = species: Rattus norvegicus; experiment: Binding affinity to rat GABAA receptor TBOB binding site at 10 uM by radioligand binding assay; outline: as §2
[30] = molecular target: Estrogen receptor beta (Homo sapiens) (UniProt Q92731); experiment: Binding affinity to human ERbeta at 10 uM by radioligand binding assay; outline: as §1
[31] = molecular target: Corticotropin-releasing factor receptor 1 (Homo sapiens) (UniProt P34998); experiment: Binding affinity to human CRF1 receptor at 10 uM by radioligand binding assay; outline: as §1
[32] = molecular target: D(1A) dopamine receptor (Homo sapiens) (UniProt P21728); experiment: Binding affinity to human dopamine D1 receptor at 10 uM by radioligand binding assay; outline: as §1
[33] = molecular target: Gastrin/cholecystokinin type B receptor (Homo sapiens) (UniProt P32239); experiment: Binding affinity to human CCK2 receptor at 10 uM by radioligand binding assay; outline: as §1
[34] = molecular target: Cannabinoid receptor 1 (Homo sapiens) (UniProt P21554); experiment: Binding affinity to human CB1 receptor at 10 uM by radioligand binding assay; outline: as §1
[35] = molecular target: Cholecystokinin receptor type A (Homo sapiens) (UniProt P32238); experiment: Binding affinity to human CCK1 receptor at 10 uM by radioligand binding assay; outline: as §1
Cholecystokinin receptor type A (Homo sapiens), sequence (P32238 whole entry): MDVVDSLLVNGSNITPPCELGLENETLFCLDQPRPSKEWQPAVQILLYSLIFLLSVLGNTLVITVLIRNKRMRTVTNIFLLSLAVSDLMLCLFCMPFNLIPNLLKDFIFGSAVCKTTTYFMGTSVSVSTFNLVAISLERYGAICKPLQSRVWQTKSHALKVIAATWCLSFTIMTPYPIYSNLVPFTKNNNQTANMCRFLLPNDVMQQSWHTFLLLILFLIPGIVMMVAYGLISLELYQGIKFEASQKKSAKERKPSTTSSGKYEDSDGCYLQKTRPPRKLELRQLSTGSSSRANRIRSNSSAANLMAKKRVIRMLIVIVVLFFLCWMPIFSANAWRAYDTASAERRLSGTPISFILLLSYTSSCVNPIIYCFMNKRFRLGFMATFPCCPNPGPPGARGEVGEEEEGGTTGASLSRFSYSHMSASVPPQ

Rattus norvegicus [36] = species: Rattus norvegicus; experiment: Binding affinity to rat N-type calcium channel at 10 uM by radioligand binding assay; outline: as §2
Rattus norvegicus [37] = species: Rattus norvegicus; experiment: Binding affinity to rat L-type calcium channel dihydropyridine binding site at 10 uM by radioligand binding assay; outline: as §2
[38] = molecular target: Bombesin receptor subtype-3 (Homo sapiens) (UniProt P32247); experiment: Binding affinity to human bombesin BB3 receptor at 10 uM by radioligand binding assay; outline: as §1
Bombesin receptor subtype-3 (Homo sapiens), sequence (P32247 whole entry): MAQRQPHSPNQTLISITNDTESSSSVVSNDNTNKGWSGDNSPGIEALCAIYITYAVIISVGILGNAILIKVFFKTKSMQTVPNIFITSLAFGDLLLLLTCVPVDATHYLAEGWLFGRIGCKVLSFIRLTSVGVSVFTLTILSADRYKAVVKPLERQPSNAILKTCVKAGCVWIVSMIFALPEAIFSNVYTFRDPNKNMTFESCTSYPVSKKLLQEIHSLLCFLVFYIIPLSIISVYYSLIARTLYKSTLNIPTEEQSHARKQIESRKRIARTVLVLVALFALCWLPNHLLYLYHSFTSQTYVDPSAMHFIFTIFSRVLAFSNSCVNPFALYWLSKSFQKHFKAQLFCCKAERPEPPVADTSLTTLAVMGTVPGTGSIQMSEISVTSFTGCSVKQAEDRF

[39] = molecular target: Type-2 angiotensin II receptor (Homo sapiens) (UniProt P50052); experiment: Binding affinity to human angiotensin AT2 receptor at 10 uM by radioligand binding assay; outline: as §1
Type-2 angiotensin II receptor (Homo sapiens), sequence (P50052 whole entry): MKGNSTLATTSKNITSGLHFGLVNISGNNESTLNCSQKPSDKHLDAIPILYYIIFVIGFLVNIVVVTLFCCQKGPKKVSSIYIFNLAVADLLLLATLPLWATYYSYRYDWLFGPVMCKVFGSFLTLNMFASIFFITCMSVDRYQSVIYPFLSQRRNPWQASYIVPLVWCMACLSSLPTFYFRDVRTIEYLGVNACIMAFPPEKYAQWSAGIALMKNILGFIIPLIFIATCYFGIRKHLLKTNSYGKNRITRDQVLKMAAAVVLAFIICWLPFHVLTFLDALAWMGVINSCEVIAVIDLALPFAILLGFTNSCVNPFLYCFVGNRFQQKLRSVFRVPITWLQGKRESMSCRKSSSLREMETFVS

[40] = molecular target: Type-1 angiotensin II receptor (Homo sapiens) (UniProt P30556); experiment: Binding affinity to human angiotensin AT1 receptor at 10 uM by radioligand binding assay; outline: as §1
[41] = molecular target: Beta-2 adrenergic receptor (Homo sapiens) (UniProt P07550); experiment: Binding affinity to human adrenergic beta2 receptor at 10 uM by radioligand binding assay; outline: as §1
Beta-2 adrenergic receptor (Homo sapiens), sequence (P07550 whole entry, looked up): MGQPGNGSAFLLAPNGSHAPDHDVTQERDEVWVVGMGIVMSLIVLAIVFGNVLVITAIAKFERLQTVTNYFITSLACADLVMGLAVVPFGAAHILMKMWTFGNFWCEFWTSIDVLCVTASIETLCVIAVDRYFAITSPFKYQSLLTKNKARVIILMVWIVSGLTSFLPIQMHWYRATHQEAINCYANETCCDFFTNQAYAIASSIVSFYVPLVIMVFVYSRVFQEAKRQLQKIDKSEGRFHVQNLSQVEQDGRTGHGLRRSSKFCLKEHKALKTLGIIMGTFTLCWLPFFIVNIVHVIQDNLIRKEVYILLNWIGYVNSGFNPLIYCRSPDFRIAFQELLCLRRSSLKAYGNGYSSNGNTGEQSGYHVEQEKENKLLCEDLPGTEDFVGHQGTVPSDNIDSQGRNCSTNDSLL

[42] = molecular target: Alpha-2A adrenergic receptor (Homo sapiens) (UniProt P08913); experiment: Binding affinity to human adrenergic alpha2A receptor at 10 uM by radioligand binding assay; outline: as §1
Alpha-2A adrenergic receptor (Homo sapiens), sequence (P08913 whole entry): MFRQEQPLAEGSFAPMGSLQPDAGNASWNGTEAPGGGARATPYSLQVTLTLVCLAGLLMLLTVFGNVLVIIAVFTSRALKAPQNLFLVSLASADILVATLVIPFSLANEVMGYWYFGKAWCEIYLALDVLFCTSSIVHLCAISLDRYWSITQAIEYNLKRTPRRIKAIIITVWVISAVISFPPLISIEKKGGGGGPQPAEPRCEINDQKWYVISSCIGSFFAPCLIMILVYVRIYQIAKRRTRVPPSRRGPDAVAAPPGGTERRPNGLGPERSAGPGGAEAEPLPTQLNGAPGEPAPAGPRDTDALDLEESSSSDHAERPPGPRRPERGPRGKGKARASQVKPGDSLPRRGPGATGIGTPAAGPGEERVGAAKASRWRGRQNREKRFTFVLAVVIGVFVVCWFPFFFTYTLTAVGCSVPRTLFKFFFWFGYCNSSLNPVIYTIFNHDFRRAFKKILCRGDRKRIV

[43] = molecular target: Beta-1 adrenergic receptor (Homo sapiens) (UniProt P08588); experiment: Binding affinity to human adrenergic beta1 receptor at 10 uM by radioligand binding assay; outline: as §1
[44] = molecular target: Adenosine receptor A2a (Homo sapiens) (UniProt P29274); experiment: Binding affinity to human adenosine A2A receptor at 10 uM by radioligand binding assay; outline: as §1
[45] = molecular target: Adenosine receptor A1 (Homo sapiens) (UniProt P30542); experiment: Binding affinity to human adenosine A1 receptor at 10 uM by radioligand binding assay; outline: as §1
Adenosine receptor A1 (Homo sapiens), sequence (P30542 whole entry): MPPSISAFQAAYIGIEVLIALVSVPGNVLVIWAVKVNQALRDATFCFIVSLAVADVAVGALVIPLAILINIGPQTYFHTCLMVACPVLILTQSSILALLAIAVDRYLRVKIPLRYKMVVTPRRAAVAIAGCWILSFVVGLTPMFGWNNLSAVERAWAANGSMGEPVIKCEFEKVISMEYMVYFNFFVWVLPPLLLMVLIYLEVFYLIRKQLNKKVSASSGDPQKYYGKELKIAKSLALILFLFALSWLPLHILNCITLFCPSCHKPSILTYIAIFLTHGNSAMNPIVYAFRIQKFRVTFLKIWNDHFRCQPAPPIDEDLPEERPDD

[46] = molecular target: Phosphodiesterase 4 (Homo sapiens) (UniProt P27815+Q08499+Q07343+Q08493); experiment: Inhibition of human phosphodiesterase PDE4 at 10 uM; type: protein assay
Mus musculus [47] = experiment: Neurotoxicity in ddY mouse assessed as elongation of hexobarbital-induced sleep at 0.3 to 3 mg/kg, po after 1 hr; type: toxicity, organism-based; set-up: dose 0.3-3 mg/kg, route oral; details: in vivo
Mus musculus [48] = experiment: Neurotoxicity in ddY mouse assessed as reduction in locomotor activity at 3 to 30 mg/kg, po after 1 hr; type: toxicity, organism-based; set-up: dose 3-30 mg/kg, route oral; details: in vivo
Rattus norvegicus [49] = experiment: Neurotoxicity in Wistar rat assessed as memory impairment at 1 to 30 mg/kg, po after 1 hr by passive avoidance test; type: toxicity, organism-based; set-up: dose 1-30 mg/kg, route oral; details: in vivo
Mus musculus [50] = experiment: Neurotoxicity in ddY mouse assessed as motor impairment at 3 to 30 mg/kg, po after 1 hr by horizontal rotarod test; type: toxicity, organism-based; set-up: dose 3-30 mg/kg, route oral; details: in vivo
Mus musculus [51] = experiment: Neurotoxicity in ddY mouse assessed as motor impairment at 10 to 100 mg/kg, po after 1 hr by horizontal rotarod test; type: toxicity, organism-based; set-up: dose 10-100 mg/kg, route oral; details: in vivo
[52] = Ratio of drug level in brain to blood in rat at 10 mg/kg, po; type: ADME, organism-based; set-up: dose 10 mg/kg, route oral
Outline: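 Rats dosed orally at 10 mg/kg (HCl salt); brain and blood drug concentrations measured and expressed as brain/blood ratio.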

Mus musculus [53] = experiment: Neurotoxicity in ddY mouse assessed as elongation of hexobarbital-induced sleep at 300 mg/kg, po after 1 hr relative to diazepam; type: toxicity, organism-based; set-up: dose 300 mg/kg, route oral; details: in vivo
Mus musculus [54] = experiment: Neurotoxicity in ddY mouse assessed as reduction in locomotor activity at 10 to 100 mg/kg, po after 1 hr; type: toxicity, organism-based; set-up: dose 10-100 mg/kg, route oral; details: in vivo
Rattus norvegicus [55] = experiment: Neurotoxicity in Wistar rat assessed as memory impairment at 3 to 30 mg/kg, po after 1 hr by passive avoidance test; type: toxicity, organism-based; set-up: dose 3-30 mg/kg, route oral; details: in vivo

CN(C(=O)Cn1c(=O)oc2ccc(-c3cccnc3)cc21)c1ccc(C(F)(F)F)cc1
Activity (Rattus norvegicus [1]): Active | inhibition (Rattus norvegicus [2]): 0% | inhibition [3]: inactive | inhibition [4]: inactive | inhibition [5]: inactive | inhibition [6]: inactive | inhibition [7]: inactive | inhibition [8]: inactive | inhibition [9]: inactive | inhibition [10]: inactive | inhibition [11]: inactive | inhibition [12]: inactive | inhibition [13]: inactive | inhibition (Mesocricetus auratus): inactive | inhibition [14]: inactive | inhibition [15]: inactive | inhibition (Homo sapiens): inactive | inhibition [16]: inactive | inhibition [17]: inactive | inhibition [18]: inactive | inhibition [19]: inactive | inhibition [20]: inactive | inhibition [21]: inactive | inhibition (Rattus norvegicus [22]): inactive | inhibition (Rattus norvegicus [23]): inactive | inhibition (Rattus norvegicus [24]): inactive | inhibition [25]: inactive | inhibition [26]: inactive | inhibition (Rattus norvegicus [27]): inactive | inhibition (Rattus norvegicus [28]): inactive | inhibition (Rattus norvegicus [29]): inactive | inhibition [30]: inactive | inhibition [31]: inactive | inhibition [32]: inactive | inhibition [33]: inactive | inhibition [34]: inactive | inhibition [35]: inactive | inhibition (Rattus norvegicus [36]): inactive | inhibition (Rattus norvegicus [37]): inactive | inhibition [38]: inactive | inhibition [39]: inactive | inhibition [40]: inactive | inhibition [41]: inactive | inhibition [42]: inactive | inhibition [43]: inactive | inhibition [44]: inactive | inhibition [45]: inactive | inhibition [46]: inactive

CN1C(=O)CN=C(c2ccccc2)c2cc(Cl)ccc21 [DIAZEPAM]
Activity (Mus musculus [47]): Toxic | Activity (Mus musculus [48]): Toxic | Activity (Rattus norvegicus [49]): Toxic | Activity (Mus musculus [50]): Toxic

CN(C(=O)Cn1c(=O)oc2ccc(-c3cccnc3)cc21)c1ccc(C(F)(F)F)cc1.Cl
Activity (Mus musculus [51]): Non-toxic | Kp [52]: 1.2 | Activity (Mus musculus [53]): Non-toxic | Activity (Mus musculus [54]): Non-toxic | Activity (Rattus norvegicus [55]): Non-toxic

Source: ChEMBL document CHEMBL2440065, “Identification of a novel benzoxazolone derivative as a selective, orally active 18 kDa translocator protein (TSPO) ligand” (J Med Chem, 2013)
